rRNA inh HTS = inhibitors of bacterial rRNA selective over humanized ribosomes; E. coli WT GFP vs humanized-ribosome RFP mutants, fluorescence, 24 h; stronger effect = lower value; DMSO median 0, no signal -100; GFP signal change (wild-type ribosome), % (test concentration not listed); 350,000 tested, 1.6% active; AID 720706;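 active = significant combined selectivity score with lowered wild-type GFP, culture density cut under 30%, mutant RFP and density less affected; inactive = any of these conditions unmet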
FGF22 binding = shifts melting point of recombinant human FGF22. recombinant FGF22 thermal shift, SYPRO orange fluorescence; percent of sucrose octasulfate shift, DMSO zero. activity (Tm shift, normalised), % at 9.99 µM. Q9HCT0. 340,000 tested, 1.5% active;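 active = mean Tm shift, scaled 0 neutral to 100 positive control, at about 1.3% or above, every replicate too, limit read from the data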
Target sequence (Q9HCT0 whole entry, looked up): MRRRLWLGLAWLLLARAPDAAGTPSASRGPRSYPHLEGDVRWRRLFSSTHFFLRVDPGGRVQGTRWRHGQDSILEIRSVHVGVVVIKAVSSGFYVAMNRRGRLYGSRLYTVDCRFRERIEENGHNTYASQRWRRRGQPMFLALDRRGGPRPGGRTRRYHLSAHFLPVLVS
C2C12 statin = suppressors of simvastatin-induced myotoxicity in C2C12 myotubes | ATP luminescence, 48 h; scaled: DMSO 0, geranylgeraniol control 100 | rescue of ATP level, % at 7.49 µM | 330,000 tested, 0.78% active;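 active = mean ATP rescue above about 67%, or every replicate alone reaching that limit, limit read from the data, passing the limit was not always enough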;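 also: myotubes were challenged with 10 µM simvastatin during compound exposure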
E-selectin induc = E-selectin induction on HUVECs. AID 686992. activation, % at 7.58 µM. HUVEC E-selectin immunofluorescence imaging; normalized: neutral wells 0, TNF-alpha wells 100. 260,000 tested, 0.37% active. P16581;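 active = mean E-selectin-positive cell signal at least 10% of the positive control, reached in at least 60% of replicates, without over 20% cell loss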
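System: HUVEC, human umbilical vein endothelial cells; quantity: 3,000 cells/well; buffer or medium: EGM-2 medium, gelatin-coated wells; dosing: single-point compound dose; detection: immunofluorescence imaging; evaluation: % PE-positive cells; benchmarks: TNF-alpha, DMSO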
FN deposit inh = fibronectin deposition inhibition. AH1F fibroblasts, Alexa488-fibronectin deposition fluorescence, overnight. inhibition, % at 12.6 µM. 350,000 tested, 0.086% active. AID 743247;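 active = mean inhibition across replicates of 30% or more, regardless of how many single replicates reach that level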
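Assay system: AH1F fibroblasts / Quantity: 10000 cells per well / Medium: DMEM plus 2% serum, read in PBS / Reagent: labelled fibronectin 24 nM / Dosing: single dose, pinned / Times: 1 h cell attachment, overnight exposure to compound and label / Signal: fluorescence, ex 485 nm, em 525 nm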
SIRT5 inh = blocks human SIRT5 desuccinylation of peptide; Q9NXA8; Purified SirT5, succinyl-peptide AMC, trypsin-coupled fluorescence; inhibition, % at 15 µM; 330,000 tested, 1.1% active; in the data active = inhibition above about 15%
Target sequence (Q9NXA8 whole entry, looked up): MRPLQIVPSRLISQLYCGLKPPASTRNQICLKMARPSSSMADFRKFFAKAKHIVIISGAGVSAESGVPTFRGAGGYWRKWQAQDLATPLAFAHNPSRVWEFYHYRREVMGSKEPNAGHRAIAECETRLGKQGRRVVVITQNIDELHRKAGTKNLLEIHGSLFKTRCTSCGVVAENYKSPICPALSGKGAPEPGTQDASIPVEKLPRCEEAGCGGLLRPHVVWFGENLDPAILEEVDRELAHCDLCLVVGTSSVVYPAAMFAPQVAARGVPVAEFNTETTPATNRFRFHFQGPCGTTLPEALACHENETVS
A number is an active result; - = inactive; . = no result shown. In the library only some 4% were active in any assay of this set; here they are far more common.

SMILES	rRNA inh HTS	FGF22 binding	C2C12 statin	E-selectin induc	FN deposit inh	SIRT5 inh
O=C(C1=C[C@@H](c2ccc(C(F)(F)F)cc2)C[C@@H](OCc2ccc(CO)cc2)O1)N1CCCC1	.	-	.	.	.	-
CO[C@@H]1CN(C)C(=O)c2ccc(NS(=O)(=O)c3ccc(C)cc3)cc2OC[C@@H](C)N(Cc2ccccn2)C[C@H]1C	-	-	-	-	-	-
CC(C)NC(=O)Nc1cccc2c1O[C@H](CN(C)C)[C@H](C)CN(C)C2=O	-	.	.	.	-	.
O=C(C[C@H]1CC[C@@H]2[C@H](COC[C@@H](O)CN2Cc2ccc(Oc3ccccc3)cc2)O1)N1CCCCC1	-	-	71.0	-	-	-
CC(C)NC(=O)Nc1ccc2c(c1)C(=O)N([C@@H](C)CO)C[C@@H](C)[C@H](CN(C)Cc1ccc(C(=O)O)cc1)OCCCC[C@H](C)O2	-	1.6	.	-	-	-
CCCS(=O)(=O)c1ccc(COC(=O)c2cccc(NC(=O)C(C)C)c2)cc1	-39	-	.	.	.	-
O=C(C#Cc1ccccc1)Nc1cccc(F)c1	-	-	159	-	-	-
O=C(CC1CC1)N[C@H]1CC[C@H](CCNS(=O)(=O)c2ccc(F)cc2)O[C@H]1CO	-	-	-	-	-	-
COc1ccc(S(=O)(=O)/N=C2\C=C(Nc3ccc(O)cc3)C(=O)c3ccccc32)cc1	-	-	-	-	36	-
CCCN1C[C@@H](C)[C@H](OC)CN(C)C(=O)c2ccc(NC(=O)Nc3cccc(F)c3)cc2OC[C@@H]1C	-	-	-	-	-	17.7
CC(C)C#Cc1ccc2c(c1)O[C@H](CN(C)C(=O)C1CCC1)[C@@H](C)CN([C@H](C)CO)S2(=O)=O	-	.	-	-	-	.
CN1C(=O)c2cc(NS(C)(=O)=O)ccc2OC[C@H]2O[C@H](CC(=O)NCc3ccc(-c4ccccc4)cc3)CC[C@@H]21	-	-	-	-	-	-
NC(=NCCc1ccccc1)NS(=O)(=O)c1cccs1	.	43.0	.	.	-	-
CCCCCCCCCCCCCCCCn1cc[n+](C)c1	-	-	.	.	33.9	-
CC(C)OCCCn1c(SCC(=O)N2CCc3ccccc32)nc2ccccc2c1=O	-	-	.	.	-	20.6
O=C(COC(=O)c1cccnc1Cl)c1ccc(F)cc1	-	43	.	.	-	-
C[C@@H](NC(=O)C[C@@H]1CC[C@H]2[C@@H](COC[C@@H](O)CN2C)O1)c1ccccc1	-	-	-	-	-	-
O=C(C[C@@H]1CC[C@@H](NC(=O)CN2CCOCC2)[C@@H](CO)O1)NCCc1ccccc1	-	-	-	-	.	-
O=C1C(c2ccccc2)c2ccccc2N1Cc1ccccc1 (configuration not stated)	-20.2	.	-	-	-	.
COC(=O)/C=C1/C(=O)N/C(=N\c2nc(C)cc(C)n2)N1c1ccc(OC)cc1	-	44	.	.	-	-
CCN(Cc1ccncc1)C(=O)CCc1nnc(CCc2ccc(OC)cc2)o1	-	44	-	.	-	-
COc1ccccc1CN1C[C@@H](C)[C@@H](OC)CN(C)C(=O)c2cc(NC(C)=O)ccc2OC[C@H]1C	-	-	-	-	-	-
O=C(Nc1ccc(NC(=O)N2CCN(c3ccccc3O)CC2)cc1)N1CCN(c2ccccc2O)CC1	-19.8	-	-	-	-	-
CC(C)OP(=O)(c1ccc(N(C)C)cc1)C(Nc1ccccc1)c1ccccc1 (configuration not stated)	-27.4	-	-	.	-	-
CCCN(C)C[C@H]1OCCCC[C@@H](C)Oc2ccc(N(C)C)cc2C(=O)N([C@@H](C)CO)C[C@H]1C	-	-	-	-	.	-
SMILES	rRNA inh HTS	FGF22 binding	C2C12 statin	E-selectin induc	FN deposit inh	SIRT5 inh
COc1ccc(C(=O)NNC(=S)NC(=O)/C=C/c2cccs2)cc1	-	43	.	.	-	-
C/C(CC(=O)Nc1ccc(Cl)cc1Cl)=N\NC(=O)c1ccncc1	-	-	.	.	-	-
Cc1cc(C)nc(SCCn2c(N3CC(C)OC(C)C3)nc3c2c(=O)n(C)c(=O)n3C)n1 (configuration not stated)	-	44.2	.	-	-	-
COc1ccc(NC(=O)c2cccn(CC=C(C)C)c2=O)cc1	-26	-	-	.	-	-
Cc1ccc(C)c(NC(=O)Cn2nc([N+](=O)[O-])c(Br)c2C)c1	-	-	-	.	-	32.9
C[C@@H]1CCCCO[C@@H](CN(C)S(=O)(=O)c2ccc(Cl)cc2)[C@@H](C)CN([C@@H](C)CO)C(=O)c2cc(NC(=O)Nc3ccccc3)ccc2O1	-	-	.	-	.	-
CO[C@@H]1CN(C)C(=O)c2cc(NS(C)(=O)=O)ccc2OC[C@H](C)N(C(=O)NC(C)C)C[C@@H]1C	-	.	-	-	.	.
CCCCN(C)C(=O)c1c[nH]c2ccc(S(=O)(=O)N3CCOCC3)cc2c1=O	-	-	-	-	-	-
Cc1ccc(C)c(S(=O)(=O)NCC(=O)N2CCCC2)c1	-	-	-	.	-	-
CCCNC(=O)Nc1ccc2c(c1)OC[C@@H](C)N(Cc1ccccn1)C[C@H](C)[C@@H](OC)CN(C)C2=O	-	-	-	-	-	-
C[C@H](CO)N1C[C@H](C)[C@@H](CN(C)S(=O)(=O)c2ccc(Cl)cc2)Oc2ccc(NS(=O)(=O)c3ccc(F)cc3)cc2CC1=O	-	-	-	59	.	.
CC(=O)Nc1cccc(-c2cc(NC(C)=O)c3ncc(-c4cccc(C(C)=O)c4)n3c2)c1	-	43.2	-	-	-	.
CCc1ccc(OCC(=O)NN2Cc3ccccc3C2=N)cc1	-	43.3	.	-	-	23.9
COc1cc(CNc2ncnc3c2ncn3[C@H]2CN(Cc3cccc4ccccc34)C[C@@H](CO)O2)cc(OC)c1OC	-	-	165.9	-	-	-
C[C@H](CO)N1C[C@H](C)[C@H](CN(C)S(=O)(=O)c2cccc(F)c2)Oc2ncc(C#CC3CC3)cc2C1=O	-	-	-	-	.	-
C/C=C/c1ccc2c(c1)O[C@H](CN(C)C(=O)Nc1cc(F)ccc1F)[C@@H](C)CN([C@H](C)CO)S2(=O)=O	-	-	-	-	.	-
O=C(Cc1ccc(F)cc1)Nc1nc(-c2ccc(F)c(F)c2)cs1	-	-	-	.	-	16
CO[C@H]1CN(C)C(=O)c2cc(NC(=O)C3CC3)ccc2OC[C@H](C)N(CCc2ccccc2)C[C@@H]1C	-	.	-	-	-	.
CCS(=O)(=O)Nc1ccc2c(c1)C(=O)N(C)[C@H]1CC[C@@H](CC(=O)N3CCN(C)CC3)O[C@H]1CO2	-	-	-	-	-	-
CN(C)C(=O)C[C@H]1CC[C@H](NC(=O)C2CCOCC2)[C@H](CO)O1	-	-	-	-	-	-
CO[C@H]1CN(C)C(=O)c2cc(NS(C)(=O)=O)ccc2OC[C@@H](C)N(CC2CC2)C[C@@H]1C	-	-	-	-	-	-
CCCNC(=O)[C@@H]1[C@@H](CO)[C@@H]2Cn3c(ccc(-c4cccc(F)c4)c3=O)[C@@H]2N1C(=O)CC	-	-	-	-	.	-
CN1c2ccc(-c3ccccc3)cc2[C@@H]2[C@@H](CCN2C(=O)c2ccccc2)[C@@H]1CO	-	-	-	-	-	-
C[C@@H]1CN([C@H](C)CO)C(=O)Cc2cc(NS(=O)(=O)c3ccc(Cl)cc3)ccc2O[C@H]1CN(C)Cc1ccc2c(c1)OCO2	-	-	84	-	.	-
Nc1ccc(C(=O)OCC(=O)N2CCc3ccccc3C2)cc1[N+](=O)[O-]	-23.3	-	.	.	.	-
O=C(C[C@H]1C=C[C@@H](NC(=O)C2CCOCC2)[C@@H](CO)O1)Nc1ccc(-c2ccccc2)cc1	-	-	-	-	-	-
COc1ccc(S(=O)(=O)N(C)C[C@@H]2Oc3ccc(NC(=O)Nc4ccccc4)cc3CC(=O)N([C@@H](C)CO)C[C@@H]2C)cc1	-	-	-	-	-	-
